For experiment [1], the system named is MCF7. In words: Inhibition of 6.5 Gy [60Co]-induced G2 DNA damage check point in MCF7 mp53 cells. The class given is functional, cell-based. The settings on record: Homo sapiens. Summed up:
(§1)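 MCF-7 mp53 cells seeded at 2 × 10^5 cells/dish, cultured 24 h, then given 6.5 Gy (60Co, 1.2 Gy/min). Sixteen hours later (90% in G2), compound added with 100 ng/mL nocodazole for 8 h. Cells fixed in 70% EtOH, stained with mitosis-specific antibody GF-7 and propidium iodide. 20 000 events per sample read by flow cytometry as % cells escaping G2 arrest. DMSO carrier control.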

The test system of experiment [2] is MCF7. In words: Inhibition of cell proliferation in MCF7 mp53 cells in absence of 6.5 Gy [60Co]-induced DNA damage. The class given is functional, cell-based. The settings on record: Homo sapiens. The method, boiled down: (§2)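 MCF-7 mp53 cells seeded at 1000 cells/well and grown overnight. Compound applied over a concentration range for 24 h (DMSO ≤1% final), then irradiated with 0 or 6.5 Gy. Compound removed 24 h later and cells grown in fresh medium until untreated cells neared confluence (typically 4-6 days). Proliferation read by MTT, 2 h at 37 °C, SDS/DMF solubilisation, absorbance 570 nm. IC50 reported.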

In experiment [3] the test system is MCF7. The experiment is described as follows: Inhibition of 6.5 Gy [60Co]-induced G2 DNA damage check point in MCF7 mp53 cells at >10 uM. Type of experiment: functional, cell-based. The settings on record: Homo sapiens. The method, boiled down: as §1
For experiment [4], the system named is MCF7. The experiment is described as follows: Inhibition of cell proliferation in MCF7 mp53 cells in presence of 6.5 Gy [60Co]-induced DNA damage. Type of experiment: functional, cell-based. The settings on record: Homo sapiens. Summed up:
as §2

The subject of experiment [5] is MCF7. The experiment is described as follows: Inhibition of 6.5 Gy [60Co]-induced G2 DNA damage check point in MCF7 mp53 cells at 10 uM. Type of experiment: functional, Homo sapiens. More on the design: scale not given: the % may be the effect or the level left. The method, boiled down: as §1
The subject of experiment [6] is MCF7. The experiment is described as follows: Inhibition of 6.5 Gy [60Co]-induced G2 DNA damage check point in MCF7 mp53 cells at 50 uM. The class given is functional, Homo sapiens. Also on record: scale not given: the % may be the effect or the level left. The method, boiled down: as §1
Experiment [7] deals with T1, Serine/threonine-protein kinase Chk1 (Homo sapiens) (UniProt O14757).
T1 sequence (whole entry): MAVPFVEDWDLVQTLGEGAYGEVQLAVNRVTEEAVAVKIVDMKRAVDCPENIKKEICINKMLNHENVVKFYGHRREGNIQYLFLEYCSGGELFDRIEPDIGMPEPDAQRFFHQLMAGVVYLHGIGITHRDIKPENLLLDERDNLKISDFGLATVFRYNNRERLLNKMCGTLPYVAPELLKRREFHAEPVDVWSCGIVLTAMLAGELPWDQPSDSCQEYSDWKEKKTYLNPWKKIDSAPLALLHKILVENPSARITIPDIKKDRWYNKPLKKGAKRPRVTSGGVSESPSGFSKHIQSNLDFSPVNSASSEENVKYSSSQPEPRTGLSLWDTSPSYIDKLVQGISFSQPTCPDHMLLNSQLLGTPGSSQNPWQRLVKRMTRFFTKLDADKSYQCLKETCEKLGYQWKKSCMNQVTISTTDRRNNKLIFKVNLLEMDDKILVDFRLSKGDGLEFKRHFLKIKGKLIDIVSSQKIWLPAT
The experiment is described as follows: Inhibition of Chk1.

Active and inactive are the calls of the source. No cut-off for these calls is given here.

Consider `COc1cc2c(cc1O)CC[n+]1cc3cc(OC)c(OC)cc3cc1-2` [DEHYDRODISCRETINE], for which the result in the experiment on MCF7 [1] and with MCF7 [3] was inactive. For the same compound, the results for the IC50 in the experiment on MCF7 [2] and with MCF7 [4] were 25 µM and 7 µM, respectively.
Consider `O=C1NC(=O)c2c1c1c3ccccc3[nH]c1n1cncc21` [ISOGRANULATIMIDE], for which the Activity in the experiment with MCF7 [5] was determined as 35%.
Take `CN1CCc2cc3c(c4c2[C@H]1[C@@H](O)c1ccccc1-4)OCO3` [OLIVEROLINE]: the Activity is 35% in the experiment on MCF7 [6] and “Dose-dependent effect” in the experiment with MCF7 [1]. The results for the IC50 in the experiment on MCF7 [2] and in the experiment on MCF7 [4] were 45 µM and 20 µM, respectively. In addition, in the experiment on MCF7 [3], the outcome was Active. In addition, the result in experiment [7] was inactive.
`COc1cc2c(cc1OC)-c1cc3cc(OC)c(OC)cc3c[n+]1CC2` [PSEUDOPALMATINE]: the outcome in the experiment on MCF7 [1] and in the experiment with MCF7 [3] was inactive. The results for the IC50 with MCF7 [2] and in the experiment with MCF7 [4] were 250 µM and 80 µM, respectively.

The term IC50 denotes the midpoint of a concentration-inhibition curve.

The record behind these values is ChEMBL document CHEMBL1142057, “Inhibition of the G2 DNA damage checkpoint by oliveroline isolated from Duguetia odorata” (J Nat Prod, 2007).
